Experimental data as given in ChEMBL document CHEMBL1949507, “Synthesis and biological evaluation of [6]-gingerol analogues as transient receptor potential channel TRPV1 and TRPA1 modulators” (Bioorg Med Chem Lett, 2012).

Assays:
Assay type in all cases: functional, cell-based
[1] = target: T1, Transient receptor potential cation channel subfamily V member 1 (Homo sapiens, UniProt Q8NER1); assay: Antagonist activity at human TRPV1 ion channel expressed in HEK293 cells assessed as inhibition of capsaicin-induced calcium influx incubated for 5 mins prior to capsicin-induction by fluo-4-AM-based fluorimetry
T1 sequence (Q8NER1 whole entry): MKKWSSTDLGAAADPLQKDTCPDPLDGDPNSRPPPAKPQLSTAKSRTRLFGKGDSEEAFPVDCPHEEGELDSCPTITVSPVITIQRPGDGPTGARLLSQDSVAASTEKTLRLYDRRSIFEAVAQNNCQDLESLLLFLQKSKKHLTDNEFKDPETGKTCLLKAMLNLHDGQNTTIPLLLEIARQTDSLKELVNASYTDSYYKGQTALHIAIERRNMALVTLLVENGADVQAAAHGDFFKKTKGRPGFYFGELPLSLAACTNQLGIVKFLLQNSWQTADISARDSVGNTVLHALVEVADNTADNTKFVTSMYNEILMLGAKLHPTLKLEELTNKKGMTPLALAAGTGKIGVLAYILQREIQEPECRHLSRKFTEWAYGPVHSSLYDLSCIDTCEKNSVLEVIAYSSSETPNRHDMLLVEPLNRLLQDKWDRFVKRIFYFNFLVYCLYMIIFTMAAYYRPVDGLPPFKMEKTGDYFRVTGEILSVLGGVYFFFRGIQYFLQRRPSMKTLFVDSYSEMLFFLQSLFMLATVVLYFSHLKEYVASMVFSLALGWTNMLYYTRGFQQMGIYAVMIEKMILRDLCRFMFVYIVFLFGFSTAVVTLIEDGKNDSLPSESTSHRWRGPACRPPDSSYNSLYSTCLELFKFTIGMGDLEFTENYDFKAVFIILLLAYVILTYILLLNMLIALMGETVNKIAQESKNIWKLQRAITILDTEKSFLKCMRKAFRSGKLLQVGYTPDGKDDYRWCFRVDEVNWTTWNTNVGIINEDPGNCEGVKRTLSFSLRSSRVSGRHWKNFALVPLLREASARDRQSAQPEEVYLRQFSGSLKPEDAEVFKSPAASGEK
In short: (§1)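 Stably transfected HEK293 (human TRPV1 or rat TRPA1) were loaded with Fluo-4-AM, washed in Tyrode's buffer and read by spectrofluorimetry (ex 488/em 516 nm). […] Inhibition of the agonist-evoked [Ca2+]i rise was recorded, giving IC50.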

[2] = target: T1, Transient receptor potential cation channel subfamily V member 1; assay: Agonist activity at human TRPV1 ion channel expressed in HEK293 cells assessed as calcium influx by fluo-4-Am-based fluorimetry relative to ionomycin
[3] = target: Transient receptor potential cation channel subfamily A member 1 (Rattus norvegicus) (UniProt Q6RI86); assay: Agonist activity at rat TRPA1 ion channel expressed in HEK293 cells assessed as calcium influx by fluo-4-Am-based fluorimetry relative to allyl isothiocyanate
Transient receptor potential cation channel subfamily A member 1 (Rattus norvegicus), sequence (Q6RI86 whole entry): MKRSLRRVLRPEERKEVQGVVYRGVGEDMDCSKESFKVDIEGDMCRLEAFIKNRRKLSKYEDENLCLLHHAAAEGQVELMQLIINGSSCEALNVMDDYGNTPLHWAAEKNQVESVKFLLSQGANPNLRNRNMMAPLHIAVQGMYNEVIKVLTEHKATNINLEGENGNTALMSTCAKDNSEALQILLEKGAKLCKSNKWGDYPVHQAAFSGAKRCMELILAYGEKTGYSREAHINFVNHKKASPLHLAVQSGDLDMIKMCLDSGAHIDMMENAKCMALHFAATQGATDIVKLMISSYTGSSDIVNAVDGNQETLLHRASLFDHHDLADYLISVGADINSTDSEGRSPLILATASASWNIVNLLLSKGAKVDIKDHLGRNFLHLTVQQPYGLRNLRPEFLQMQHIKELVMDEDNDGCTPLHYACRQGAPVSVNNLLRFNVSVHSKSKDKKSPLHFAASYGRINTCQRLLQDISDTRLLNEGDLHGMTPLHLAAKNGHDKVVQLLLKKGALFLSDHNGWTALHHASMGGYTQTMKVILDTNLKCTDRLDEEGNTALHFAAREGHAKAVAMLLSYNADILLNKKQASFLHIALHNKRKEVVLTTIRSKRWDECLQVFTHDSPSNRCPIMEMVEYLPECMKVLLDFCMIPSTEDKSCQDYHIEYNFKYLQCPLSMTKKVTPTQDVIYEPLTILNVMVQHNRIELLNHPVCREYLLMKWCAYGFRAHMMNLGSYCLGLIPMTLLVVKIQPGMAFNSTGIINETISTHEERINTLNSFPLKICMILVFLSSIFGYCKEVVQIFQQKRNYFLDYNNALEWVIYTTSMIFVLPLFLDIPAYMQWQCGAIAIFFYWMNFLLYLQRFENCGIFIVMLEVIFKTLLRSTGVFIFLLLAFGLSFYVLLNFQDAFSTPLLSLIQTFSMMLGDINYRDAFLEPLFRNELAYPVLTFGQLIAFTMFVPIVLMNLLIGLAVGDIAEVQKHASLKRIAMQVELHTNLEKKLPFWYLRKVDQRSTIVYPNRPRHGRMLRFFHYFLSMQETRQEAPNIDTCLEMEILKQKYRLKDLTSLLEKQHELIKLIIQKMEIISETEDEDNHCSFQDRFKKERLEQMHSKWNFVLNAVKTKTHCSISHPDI

[4] = target: T2, Transient receptor potential cation channel subfamily A member 1 (Rattus norvegicus, UniProt Q6RI86); assay: Antagonist activity at rat TRPA1 ion channel expressed in HEK293 cells assessed as inhibition of AITC-induced calcium influx incubated for 5 mins prior to AITC-induction by fluo-4-AM-based fluorimetry; in short: as §1
T2 sequence (Q6RI86 whole entry): as above

[5] = target: T1, Transient receptor potential cation channel subfamily V member 1; assay: Agonist activity at human TRPV1 ion channel expressed in HEK293 cells assessed as calcium influx by fluo-4-Am-based fluorimetry
[6] = target: T2, Transient receptor potential cation channel subfamily A member 1; assay: Agonist activity at rat TRPA1 ion channel expressed in HEK293 cells assessed as calcium influx by fluo-4-Am-based fluorimetry
[7] = target: Transient receptor potential cation channel subfamily A member 1 (Rattus norvegicus) (UniProt Q6RI86); assay: Agonist activity at rat TRPA1 ion channel expressed in HEK293 cells assessed as calcium influx by fluo-4-Am-based fluorimetry relative to ionomycin
In short: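 HEK293 cells stably transfected with rat TRPA1 cDNA, loaded with Fluo-4-AM in EMEM, washed twice in Tyrode's buffer and read in a spectrofluorimeter cuvette (ex 488 nm, em 516 nm). [Ca2+]i was measured before and after adding various concentrations of test compound. Responses in non-transfected wild-type HEK293 cells served as baseline and were subtracted from transfected-cell values.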

| SMILES | IC50 [1] [µM] | Efficacy [2] [%] | Efficacy [3] [%] | IC50 [4] [µM] | EC50 [5] [µM] | EC50 [6] [µM] | Efficacy [7] [%] |
| --- | --- | --- | --- | --- | --- | --- | --- |
| COc1cc(CCC(=O)CC(O)CCCCCCc2ccccc2)ccc1O (stereo not given) | 0.11 | 60 | < 10 | 38.2 | 0.11 | – | – |
| Cc1cc(O)c(C(C)C)cc1CCC(=O)CC(O)CCCCCCc1ccccc1 (stereo not given) | 1.3 | 33.5 | 163 | 14.3 | 0.5 | 22.1 | – |
| CCCCCC(O)CC(=O)CCc1ccccc1 (stereo not given) | > 50 | < 10 | < 10 | 56.1 | – | – | – |
| O=C(CCc1ccc2c(c1)OCO2)CC(O)CCCCCCc1ccccc1 (stereo not given) | > 10 | – | – | – | – | – | – |
| CC(C)c1cc(CCC(=O)CC(O)CCCCCCc2ccccc2)cc(C(C)C)c1O (stereo not given) | > 10 | < 10 | < 10 | 11.1 | – | – | – |
| CCCCCC(O)CC(=O)CCc1ccc(O)c(OC)c1 (racemic) | 5 | 51.4 | 11.4 | > 100 | 3.3 | 10.4 | – |
| COc1cc(CCC(=O)CC(O)Cc2ccccc2)ccc1O (stereo not given) | 13.2 | 56.9 | < 10 | 97.8 | 14.3 | – | – |
| O=C(CCc1ccc(O)cc1)CC(O)Cc1ccccc1 (stereo not given) | 33.5 | 10.8 | 131 | 35.1 | 1 | 10.7 | – |
| Cc1cc(O)c(C(C)C)cc1CCC(=O)CC(O)Cc1ccccc1 (stereo not given) | 35.3 | < 10 | 51.3 | 39.7 | – | 3.5 | – |
| CCCCCC(O)CC(=O)CCc1cc(C(C)C)c(O)c(C(C)C)c1 (stereo not given) | > 50 | < 10 | 63.6 | 2.8 | – | 2.1 | – |
| O=C(CCc1ccccc1)CC(O)Cc1ccccc1 (stereo not given) | > 50 | < 10 | 17.5 | 4.5 | – | – | – |
| CCCCCC(O)CC(=O)CCc1ccc2c(c1)OCO2 (stereo not given) | > 100 | < 10 | < 10 | > 100 | – | – | – |
| CC(C)c1cc(CCC(=O)CC(O)Cc2ccccc2)cc(C(C)C)c1O (stereo not given) | > 50 | < 10 | < 10 | – | – | – | – |
| O=C(/C=C/CCCCCCc1ccccc1)CCc1ccc(O)cc1 | 1.2 | 19.7 | 89.2 | 2.3 | 0.1 | 2.2 | – |
| COc1cc(CNC(=O)CCCC/C=C/C(C)C)ccc1O | – | – | 100 | – | – | – | – |
| O=C(CCc1ccc2c(c1)OCO2)CC(O)Cc1ccccc1 (stereo not given) | > 50 | < 10 | 16.5 | 14.4 | – | – | – |
| CCCCCC(O)CC(=O)CCc1ccc(O)cc1 (stereo not given) | 10.5 | 23.6 | 114 | 22.6 | 1.2 | 8.4 | – |
| O=C(CCc1ccccc1)CC(O)CCCCCCc1ccccc1 (stereo not given) | > 10 | < 10 | < 10 | – | – | – | – |
| CCCCCC(O)CC(=O)CCc1cc(C(C)C)c(O)cc1C (stereo not given) | 4.8 | < 10 | 78.2 | 3.9 | – | 1.1 | – |
| CCCCC/C=C/C(=O)CCc1ccc(O)c(OC)c1 [SHOGAOL] | 0.29 | 79.2 | 91.1 | 16.7 | 0.32 | 16 | – |
| C=CCN=C=S | – | – | – | – | – | – | 41.8 |
| O=C(CCc1ccc(O)cc1)CC(O)CCCCCCc1ccccc1 (stereo not given) | 9.4 | 43 | < 10 | 15.8 | 14.6 | – | – |
